Data taken from ChEMBL document CHEMBL3593208 (Bioorg Med Chem, 2015).

Assays:
Histone deacetylase 8 = biological target: T1, Histone deacetylase 8 (Homo sapiens, UniProt Q9BY41); assay: Inhibition of recombinant full-length HDAC8 (unknown origin) using MAZ1600/MAZ1675 as substrate assessed as release of 7 amino-4-methylcoumarin measured every 5 mins by fluorescence assay
T1 sequence (Q9BY41 whole entry): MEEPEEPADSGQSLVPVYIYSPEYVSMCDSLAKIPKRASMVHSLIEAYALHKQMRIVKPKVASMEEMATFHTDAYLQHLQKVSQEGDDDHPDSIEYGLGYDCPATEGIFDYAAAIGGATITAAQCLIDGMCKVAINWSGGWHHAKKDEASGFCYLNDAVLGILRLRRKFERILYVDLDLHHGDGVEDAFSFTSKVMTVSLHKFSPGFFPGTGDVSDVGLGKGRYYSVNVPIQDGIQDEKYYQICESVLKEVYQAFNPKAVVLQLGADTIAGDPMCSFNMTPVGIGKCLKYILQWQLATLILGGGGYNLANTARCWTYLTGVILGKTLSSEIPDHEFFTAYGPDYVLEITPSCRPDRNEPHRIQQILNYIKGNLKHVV
How it was run: (§1)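 AMC release after deacetylase plus trypsin action read every 5 min. First derivative in the linear range used. Replicates normalised to DMSO controls (<0.5%). IC50 by logistic regression, unconstrained max/min.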

[1] = Cytotoxicity against human NMC-797 cells assessed as cell viability after 48 hrs by luminescence assay; type: functional, cell-based; conditions: NMC-797, 48 h
How it was run: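 797 cells seeded at 2.0×10^4 cells/well in 384-well plates. Compound was pin-transferred in a dose-response series with 0.02% DMSO final and incubated 48 h. Viability was read as ATP-dependent luminescence. IC50 was estimated by logistic regression of replicate measurements against dose, with standard error of logIC50.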

[2] = Cytotoxicity against human NMC-10326 cells assessed as cell viability after 48 hrs by luminescence assay; type: functional, cell-based
How it was run: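 Cells seeded in 384-well plates at 2.0×10^4 cells/well; compound pin-transferred in a dose series, final DMSO 0.02%. After 48 h exposure, viability read as ATP-dependent luminescence (ATPLite). IC50 estimated from replicate measurements by logistic regression.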

Histone deacetylase 2 = Histone deacetylase 2 (Homo sapiens, UniProt Q92769); assay: Inhibition of recombinant full-length HDAC2 (unknown origin) using MAZ1600/MAZ1675 as substrate assessed as release of 7 amino-4-methylcoumarin measured every 5 mins by fluorescence assay; how it was run: as §1
Sequence of Histone deacetylase 2 (Q92769 whole entry): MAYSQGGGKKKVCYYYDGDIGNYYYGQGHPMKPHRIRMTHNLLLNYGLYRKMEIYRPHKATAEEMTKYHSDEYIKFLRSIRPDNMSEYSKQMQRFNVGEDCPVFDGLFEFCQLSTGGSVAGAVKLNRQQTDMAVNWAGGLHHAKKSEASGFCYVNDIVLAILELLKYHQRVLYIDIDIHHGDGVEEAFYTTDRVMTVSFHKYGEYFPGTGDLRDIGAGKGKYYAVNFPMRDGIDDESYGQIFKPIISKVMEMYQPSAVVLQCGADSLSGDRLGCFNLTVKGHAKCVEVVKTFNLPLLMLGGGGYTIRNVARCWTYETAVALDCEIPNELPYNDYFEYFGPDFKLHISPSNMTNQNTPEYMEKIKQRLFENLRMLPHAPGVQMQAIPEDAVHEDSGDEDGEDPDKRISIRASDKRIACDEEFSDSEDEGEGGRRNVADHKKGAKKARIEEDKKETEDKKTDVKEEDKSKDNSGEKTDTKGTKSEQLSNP

Histone deacetylase 1 = Histone deacetylase 1 (Homo sapiens, UniProt Q13547); assay: Inhibition of recombinant full-length HDAC1 (unknown origin) using MAZ1600/MAZ1675 as substrate assessed as release of 7 amino-4-methylcoumarin measured every 5 mins by fluorescence assay; how it was run: as §1
Sequence of Histone deacetylase 1 (Q13547 whole entry): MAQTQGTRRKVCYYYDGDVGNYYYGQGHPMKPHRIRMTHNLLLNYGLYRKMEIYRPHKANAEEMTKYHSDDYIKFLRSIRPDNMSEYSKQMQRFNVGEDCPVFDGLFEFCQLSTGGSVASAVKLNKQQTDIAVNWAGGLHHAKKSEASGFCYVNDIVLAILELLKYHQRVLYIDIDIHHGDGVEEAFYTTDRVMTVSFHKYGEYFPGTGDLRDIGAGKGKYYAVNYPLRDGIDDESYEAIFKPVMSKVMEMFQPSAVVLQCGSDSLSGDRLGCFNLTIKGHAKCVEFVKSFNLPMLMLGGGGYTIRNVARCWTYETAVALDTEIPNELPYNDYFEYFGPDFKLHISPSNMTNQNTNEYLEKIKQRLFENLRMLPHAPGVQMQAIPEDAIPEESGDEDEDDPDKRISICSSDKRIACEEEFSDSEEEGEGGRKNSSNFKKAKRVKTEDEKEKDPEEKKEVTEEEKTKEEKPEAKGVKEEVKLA

Histone deacetylase 3 = Histone deacetylase 3 (Homo sapiens, UniProt O15379); assay: Inhibition of recombinant full-length HDAC3 (unknown origin) using MAZ1600/MAZ1675 as substrate assessed as release of 7 amino-4-methylcoumarin measured every 5 mins by fluorescence assay
Sequence of Histone deacetylase 3 (O15379 whole entry): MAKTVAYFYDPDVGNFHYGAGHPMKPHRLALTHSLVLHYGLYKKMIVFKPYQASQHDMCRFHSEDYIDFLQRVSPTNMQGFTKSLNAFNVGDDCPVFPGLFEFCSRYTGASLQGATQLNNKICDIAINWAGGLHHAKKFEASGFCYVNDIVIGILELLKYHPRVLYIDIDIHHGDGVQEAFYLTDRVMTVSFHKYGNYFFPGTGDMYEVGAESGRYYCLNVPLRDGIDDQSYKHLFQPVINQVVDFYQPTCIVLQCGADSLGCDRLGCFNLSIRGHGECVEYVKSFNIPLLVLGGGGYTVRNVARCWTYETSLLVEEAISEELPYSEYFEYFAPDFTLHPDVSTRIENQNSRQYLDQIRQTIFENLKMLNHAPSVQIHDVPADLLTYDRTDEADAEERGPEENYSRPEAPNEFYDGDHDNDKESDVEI

[3] = biological target: T2, Protein deacetylase HDAC6 (Homo sapiens, UniProt Q9UBN7); assay: Inhibition of recombinant full-length HDAC6 (unknown origin) using MAZ1600/MAZ1675 as substrate assessed as release of 7 amino-4-methylcoumarin measured every 5 mins by fluorescence assay
T2 sequence (Q9UBN7 whole entry): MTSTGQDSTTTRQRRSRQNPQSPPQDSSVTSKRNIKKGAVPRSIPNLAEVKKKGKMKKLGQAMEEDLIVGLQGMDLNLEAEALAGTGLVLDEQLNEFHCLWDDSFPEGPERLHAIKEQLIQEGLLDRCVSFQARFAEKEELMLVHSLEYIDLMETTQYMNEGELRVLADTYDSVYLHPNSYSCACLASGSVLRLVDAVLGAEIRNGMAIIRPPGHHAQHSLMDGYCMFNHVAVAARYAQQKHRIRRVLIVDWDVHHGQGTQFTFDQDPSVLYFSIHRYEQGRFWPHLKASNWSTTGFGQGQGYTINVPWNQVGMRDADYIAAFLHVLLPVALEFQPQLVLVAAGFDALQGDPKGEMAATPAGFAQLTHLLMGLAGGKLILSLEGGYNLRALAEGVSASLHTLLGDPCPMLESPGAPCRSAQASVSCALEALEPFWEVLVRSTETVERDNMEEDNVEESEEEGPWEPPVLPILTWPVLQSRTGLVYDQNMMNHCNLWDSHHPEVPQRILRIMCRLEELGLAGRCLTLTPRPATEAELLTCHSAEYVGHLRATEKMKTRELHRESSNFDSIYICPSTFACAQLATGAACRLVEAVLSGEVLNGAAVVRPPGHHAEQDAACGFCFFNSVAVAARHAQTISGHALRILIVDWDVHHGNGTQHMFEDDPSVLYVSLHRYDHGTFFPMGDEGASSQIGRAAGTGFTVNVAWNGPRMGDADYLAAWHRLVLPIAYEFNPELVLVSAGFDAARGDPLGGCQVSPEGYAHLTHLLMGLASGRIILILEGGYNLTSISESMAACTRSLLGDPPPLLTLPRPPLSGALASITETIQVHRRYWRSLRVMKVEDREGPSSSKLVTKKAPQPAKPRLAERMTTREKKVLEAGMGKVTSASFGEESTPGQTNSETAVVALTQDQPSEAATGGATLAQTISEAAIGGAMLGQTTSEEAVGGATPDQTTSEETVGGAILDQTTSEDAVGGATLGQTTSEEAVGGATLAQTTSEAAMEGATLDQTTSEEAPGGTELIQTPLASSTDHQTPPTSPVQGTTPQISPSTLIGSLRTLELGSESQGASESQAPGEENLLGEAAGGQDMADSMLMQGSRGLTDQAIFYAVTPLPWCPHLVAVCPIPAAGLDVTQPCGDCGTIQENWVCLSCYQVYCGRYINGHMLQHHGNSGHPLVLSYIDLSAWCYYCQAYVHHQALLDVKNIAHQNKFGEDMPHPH
How it was run: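 AMC release after deacetylase/trypsin action read every 5 min. Linear-range first derivative normalised to DMSO controls (<0.5%). IC50 by unconstrained logistic regression.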

SMILES	IC50 (Histone deacetylase 8) [nM]	IC50 ([1]; read-out: IC50) [nM]	IC50 ([1]; read-out: pIC50 (converted)) [nM]	IC50 ([2]; read-out: IC50) [nM]	IC50 ([2]; read-out: pIC50 (converted)) [nM]	IC50 (Histone deacetylase 2) [nM]	IC50 (Histone deacetylase 1) [nM]	IC50 (Histone deacetylase 3) [nM]	IC50 [3] [nM]
CC(C)[C@@H]1NC(=O)[C@]2(C)CSC(=N2)c2csc(n2)CNC(=O)C[C@@H](/C=C/CCS)NC1=O	255	1740	1730	11900	11900				
CCCCCCCC(=O)SCC/C=C/[C@@H]1CC(=O)NCc2cccc(n2)C2=N[C@@](C)(CS2)C(=O)N[C@@H](C(C)C)C(=O)O1						350	204	332	
CC(C)[C@@H]1NC(=O)[C@]2(C)CSC(=N2)c2cccc(n2)CNC(=O)C[C@@H](/C=C/CCS)OC1=O	341	220	222	290	298			3.07	48.5
CCCCCCCC(=O)SCC/C=C/[C@@H]1CC(=O)NCc2cc(ccn2)C2=N[C@@](C)(CS2)C(=O)N[C@@H](C(C)C)C(=O)O1						655	340	320	
CC(C)[C@@H]1NC(=O)[C@]2(C)CSC(=N2)c2ccnc(c2)CNC(=O)C[C@@H](/C=C/CCS)OC1=O	102	90	93.1	120	122	4.42	2.2	2.31	35.2
CCCCCCCC(=O)SCC/C=C/[C@@H]1CC(=O)NCc2cccc(n2)C2=N[C@@](C)(CS2)C(=O)N[C@@H](C(C)C)C(=O)N1						472	340	332	
CC(C)[C@@H]1NC(=O)[C@]2(C)CSC(=N2)c2cccc(n2)CNC(=O)C[C@@H](/C=C/CCS)NC1=O						69.8	42	42.5	
CCCCCCCC(=O)SCC/C=C/[C@@H]1CC(=O)NCc2cc(ccn2)C2=N[C@@](C)(CS2)C(=O)N[C@@H](C(C)C)C(=O)N1						1240	817	846	
CC(C)[C@@H]1NC(=O)[C@]2(C)CSC(=N2)c2ccnc(c2)CNC(=O)C[C@@H](/C=C/CCS)NC1=O	1490					20.8	13.2	14.6	2850
